{
  "source": "paper PMC8059355",
  "about": "(ACS infectious diseases, 2020)",
  "key": {"[1]": {"tested_on": "L. amazonensis intracellular amastigotes", "type": "cell-based, Leishmania amazonensis", "conditions": "read-out: intracellular amastigotes, EC50 ± SE"}, "[2]": {"tested_on": "L. donovani axenic amastigotes", "assay": "alamarBlue assay, L. donovani axenic amastigotes", "type": "cell-based, Leishmania donovani", "conditions": "read-out: L. donovani axenic amastigotes, EC50 ± SE, 72 h", "summary_of_the_method": "(§1)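 Axenic amastigotes were exposed to a compound dilution series and growth was measured with 10% alamarBlue, fluorescence at 530 nm excitation and 570 nm emission. Each plate held three technical replicates, with at least three biological repeats. Percent growth relative to untreated control was plotted against log10 concentration. EC50 per repeat was fitted by sigmoidal variable-slope nonlinear regression and reported as mean ± SE.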"}, "[3]": {"tested_on": "L. amazonensis promastigotes", "assay": "microscopy of promastigote morphology", "type": "cell-based, Leishmania amazonensis", "conditions": "compared to DMSO control; for increase in pear-shaped promastigotes: 48 h at the EC50 72h; for increase in flagella length: promastigotes, 24 h at the EC50 72h"}, "Cryptosporidium parvum": {"tested_on": "Cryptosporidium parvum", "conditions": "read-out: Cryptosporidium parvum EC50; cited from earlier work"}, "[4]": {"tested_on": "L. amazonensis promastigotes and amastigotes", "assay": "microscopy of cell division in L. amazonensis promastigotes and amastigotes", "type": "cell-based, Leishmania amazonensis", "conditions": "48 h at the EC50 72h concentration; for increase in parasites in mid-cell division, promastigotes: compared to DMSO control"}, "[5]": {"tested_on": "L. amazonensis axenic amastigotes", "type": "cell-based, Leishmania amazonensis", "conditions": "24 h at the EC50 72h, densitometry of Western blots"}, "[6]": {"tested_on": "blood-stage P. falciparum", "assay": "Malaria SYBR green I fluorescence", "type": "cell-based, Plasmodium falciparum", "conditions": "read-out: P. falciparum EC50 ± SE, 3D7, MSF assay"}, "[7]": {"tested_on": "L. tarentolae axenic amastigotes", "assay": "alamarBlue assay, L. tarentolae axenic amastigotes", "type": "cell-based, Leishmania tarentolae", "conditions": "read-out: L. tarentolae axenic amastigotes EC50 ± SE", "summary_of_the_method": "as §1"}, "[8]": {"tested_on": "purified L. tarentolae tubulin", "assay": "chemical cross-linking with SW22 probe and competition, fluorescent tubulin band", "type": "binding, Leishmania tarentolae", "conditions": "for competition with SW22 probe for tubulin, fluorescent band: fully purified tubulin, competitor at 100-fold excess"}, "[9]": {"tested_on": "L. amazonensis promastigotes", "assay": "alamarBlue assay, L. amazonensis promastigotes", "type": "cell-based, Leishmania amazonensis", "conditions": "read-out: Promastigote EC50 ± SE, 72 h"}, "[10]": {"tested_on": "Entamoeba histolytica trophozoite", "conditions": "cited from earlier work"}, "Neospora caninum": {"tested_on": "Neospora caninum", "conditions": "read-out: Neospora caninum EC50; cited from earlier work"}, "[11]": {"tested_on": "blood-stage Trypanosoma brucei", "assay": "CellTiter-Glo luminescent assay, T. brucei", "type": "cell-based", "conditions": "read-out: T. brucei EC50 ± SE"}, "[12]": {"tested_on": "purified L. tarentolae tubulin", "assay": "turbidity tubulin polymerization assay, purified L. tarentolae tubulin", "type": "biochemical, Leishmania tarentolae", "conditions": "read-out: L. tarentolae tubulin polymerization EC50 (estimated); 3 mg/mL tubulin, A340, 30 °C"}, "[13]": {"tested_on": "L. amazonensis axenic amastigotes", "type": "cell-based, Leishmania amazonensis", "conditions": "for EC50: Leishmania amazonensis, 72 h, read-out: EC50 ± SE"}, "L. amazonensis": {"tested_on": "L. amazonensis", "assay": "paclitaxel EC50 72h for La", "type": "cell-based", "conditions": "Leishmania amazonensis, read-out: EC50 72h for La"}, "[14]": {"conditions": "L. amazonensis intracellular amastigotes in RAW 264.7 cells, 72 h, luciferase"}},
  "note": "“Also recorded” adds a separate entry of the source. Where two headings read alike, the source gives them in different places.",
  "data": [
    {"smiles": "N#Cc1nc(-c2ccccc2)oc1S(=O)(=O)c1ccc(Cl)cc1", "note": "[MMV676412]", "values": [
      {"measurement": "EC50", "setting": "[1]; [14]", "value": "> 2000", "unit": "nM"}
    ]},
    {"smiles": "CCc1c(C)nc(-n2nc(C)cc2NC(=O)c2ccccc2SC)[nH]c1=O", "note": "[MMV676477]", "values": [
      {"measurement": "EC50", "setting": "[2]", "value": "1300 ± 210", "unit": "nM"},
      {"measurement": "increase in pear-shaped promastigotes", "setting": "[3]", "value": 2, "unit": "fold"},
      {"measurement": "increase in flagella length", "setting": "[3]", "value": "~ 1.5 fold"},
      {"measurement": "EC50", "setting": "Cryptosporidium parvum", "value": 220, "unit": "nM"},
      {"measurement": "increase in parasites in mid-cell division, promastigotes", "setting": "[4]", "value": "~ 2 fold"},
      {"measurement": "proportion of cellular polymeric tubulin", "setting": "[5]", "value": "significantly increased"},
      {"measurement": "EC50", "setting": "[6]", "value": "420 ± 19", "unit": "nM"},
      {"measurement": "EC50", "setting": "[1]; [14]", "value": "500 ± 20", "unit": "nM"},
      {"measurement": "EC50", "setting": "[7]", "value": "11 ± 1.3", "unit": "nM"},
      {"measurement": "competition with SW22 probe for tubulin, fluorescent band", "setting": "[8]", "value": "significantly dimmer"},
      {"measurement": "EC50", "setting": "[9]", "value": "2400 ± 35", "unit": "nM"},
      {"measurement": "Entamoeba histolytica trophozoite proliferation at 10 μM", "setting": "[10]", "value": 56, "unit": "%"},
      {"measurement": "EC50", "setting": "Neospora caninum", "value": 13, "unit": "nM"},
      {"measurement": "EC50", "setting": "[11]", "value": "190 ± 8.7", "unit": "nM"},
      {"measurement": "CC50", "setting": "RAW 264.7 cells", "value": "2200 ± 410", "unit": "nM"},
      {"measurement": "EC50", "setting": "[12]", "value": "500 ± 100", "unit": "nM"}
    ]},
    {"smiles": "CSc1ccccc1C(=O)Oc1cc(C)nc(-n2nc(C)cc2N)n1", "note": "[SW10]", "values": [
      {"measurement": "dimming of the fluorescent tubulin band in presence of competitor", "setting": "[8]; L. tarentolae tubulin still including some additional proteins, SW22 probe", "value": "No apparent dimming"},
      {"measurement": "competition with SW22 probe for tubulin, fluorescent band", "setting": "[8]", "value": "no apparent competition"},
      {"measurement": "EC50", "setting": "[9]", "value": "> 50000", "unit": "nM"},
      {"measurement": "antileishmanial activity (in words)", "setting": "[13]; L. amazonensis", "value": "essentially inactive; also recorded: nearly inactive"},
      {"measurement": "CC50", "setting": "RAW 264.7 cells", "value": "> 10000", "unit": "nM"}
    ]},
    {"smiles": "C#CCOc1ccc(C(=O)c2ccc(C(=O)Nc3cc(C)nn3-c3nc(C)c(CC)c(=O)[nH]3)cc2)cc1", "note": "[SW22, N-(1-(5-ethyl-4-methyl-6-oxo-1,6-dihydropyrimidin-2-yl)-3-methyl-1H-pyra-zol-5-yl)-4-(4-(prop-2-yn-1-yloxy)benzoyl) benzamide]", "values": [
      {"measurement": "EC50", "setting": "[9]", "value": "6700 ± 53", "unit": "nM"},
      {"measurement": "CC50", "setting": "RAW 264.7 cells", "value": "1300 ± 42", "unit": "nM"}
    ]},
    {"smiles": "CCc1c(C)nc(-n2nc(C)cc2NC(=O)c2ccc(F)c(Cl)c2)[nH]c1=O", "note": "[SW41]", "values": [
      {"measurement": "EC50", "setting": "[2]", "value": "310 ± 38", "unit": "nM"},
      {"measurement": "EC50", "setting": "[1]; [14]", "value": "220 ± 13", "unit": "nM"},
      {"measurement": "EC50", "setting": "[9]", "value": "780 ± 29", "unit": "nM"},
      {"measurement": "CC50", "setting": "RAW 264.7 cells", "value": "2400 ± 100", "unit": "nM"}
    ]},
    {"smiles": "C[C@@H]1[C@H](O)[C@@H](C)/C=C/C=C/C=C/C=C/C=C/C=C/C=C/[C@H](O[C@@H]2O[C@H](C)[C@@H](O)[C@H](N)[C@@H]2O)C[C@@H]2O[C@](O)(C[C@@H](O)C[C@@H](O)[C@H](O)CC[C@@H](O)C[C@@H](O)CC(=O)O[C@H]1C)C[C@H](O)[C@H]2C(=O)O", "note": "[amphotericin B, reference compound]", "values": [
      {"measurement": "EC50", "setting": "[1]; Leishmania amazonensis, RAW264.7, 72 h", "value": "65 ± 26", "unit": "nM"},
      {"measurement": "EC50", "setting": "[13]", "value": "53 ± 4.4", "unit": "nM"}
    ]},
    {"smiles": "CC(C)(C)[C@H]1CC[C@H](CC2=C(O)C(=O)c3ccccc3C2=O)CC1", "note": "[buparvaquone]", "values": [
      {"measurement": "EC50", "setting": "[13]", "value": "12 ± 1.1", "unit": "nM"}
    ]},
    {"smiles": "C[C@]1(COc2ccc(N3CCC(Oc4ccc(OC(F)(F)F)cc4)CC3)cc2)Cn2cc([N+](=O)[O-])nc2O1", "note": "[delamanid]", "values": [
      {"measurement": "EC50", "setting": "[13]", "value": "31 ± 3.5", "unit": "nM"}
    ]},
    {"smiles": "CCCCCCCCCCCCCCCCOP(=O)([O-])OCC[N+](C)(C)C", "note": "[miltefosine]", "values": [
      {"measurement": "increase in pear-shaped promastigotes", "setting": "[3]", "value": "did not affect"},
      {"measurement": "increase in flagella length", "setting": "[3]", "value": "did not affect"},
      {"measurement": "effect on L. amazonensis cell division", "setting": "[4]", "value": "did not affect L. amazonensis cell division"},
      {"measurement": "EC50", "setting": "[13]", "value": "1200 ± 280", "unit": "nM"}
    ]},
    {"smiles": "CC(=O)Oc1ccccc1C(=O)Nc1ncc([N+](=O)[O-])s1", "note": "[nitazoxanide]", "values": [
      {"measurement": "EC50", "setting": "[13]", "value": "590 ± 100", "unit": "nM"}
    ]},
    {"smiles": "CC(=O)O[C@H]1C(=O)[C@@]2(C)[C@H]([C@H](OC(=O)c3ccccc3)[C@]3(O)C[C@H](OC(=O)[C@H](O)[C@@H](NC(=O)c4ccccc4)c4ccccc4)C(C)=C1C3(C)C)[C@]1(OC(C)=O)CO[C@@H]1C[C@@H]2O", "note": "[paclitaxel]", "values": [
      {"measurement": "increase in pear-shaped promastigotes", "setting": "[3]", "value": 2, "unit": "fold"},
      {"measurement": "increase in flagella length", "setting": "[3]", "value": "~ 1.5 fold"},
      {"measurement": "increase in parasites in mid-cell division, promastigotes", "setting": "[4]", "value": "~ 2 fold"},
      {"measurement": "proportion of cellular polymeric tubulin", "setting": "[5]", "value": "significantly increased"},
      {"measurement": "EC50", "setting": "L. amazonensis", "value": "760 ± 8.3", "unit": "nM"},
      {"measurement": "EC50", "setting": "[12]", "value": "1300 ± 100", "unit": "nM"}
    ]}
  ]
}
